According to ChEMBL document CHEMBL4385606, “3,5,7-Substituted Pyrazolo[4,3- d]pyrimidine Inhibitors of Cyclin-Dependent Kinases and Their Evaluation in Lymphoma Models” (J Med Chem, 2019):
Calls of active or inactive are those of the source. The rule behind the calls is not given here.

Legend:
Homo sapiens [1] = species: Homo sapiens; assay: Induction of apoptosis in human Mino cells assessed as effect on BCL-xL protein expression at 12.5 nM after 2 to 24 hrs by immunoblotting analysis; assay type: functional, cell-based
Procedure, shortened: (§1)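 Lymphoma cell lines were cultured as the providers instruct and exposed to compound at several doses or for several times. Lysates were run on SDS-PAGE and blotted to nitrocellulose. Blots were blocked, incubated overnight with primary antibodies diluted in PBS with 5% milk and 0.1% Tween 20, then with peroxidase-conjugated secondaries, and detected by chemiluminescence on a CCD camera.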

Homo sapiens [2] = species: Homo sapiens; assay: Induction of apoptosis in human Mino cells assessed as decrease in XIAP level at 12.5 nM for 2 to 24 hrs by immunoblotting analysis; assay type: functional, cell-based; procedure, shortened: as §1
THP-1 = assay: Antiproliferative activity against human THP1 cells assessed as growth inhibition measured after 72 hrs by calcein AM dye-based fluorescence assay; assay type: functional, cell-based; settings: THP-1, 72 h
Procedure, shortened: (§2)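 Cells exposed in triplicate to six concentrations for 72 h; calcein AM added for 1 h, live-cell fluorescence read at 485/538 nm (ex/em). GI50 taken from dose-response curves.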

Homo sapiens [3] = species: Homo sapiens; assay: Induction of apoptosis in human Mino cells assessed as caspase 3 activation at 1.5 to 12.5 nM after 24 hrs by immunoblotting analysis; assay type: functional, cell-based; procedure, shortened: as §1
[4] = Antiproliferative activity against human HBL1 cells assessed as growth inhibition measured after 72 hrs by calcein AM dye-based fluorescence assay; assay type: functional, cell-based; settings: HBL1, 72 h; procedure, shortened: as §2
[5] = Antiproliferative activity against human OCI-Ly2 cells measured after 72 hrs by calcein AM dye-based fluorescence assay; assay type: functional; procedure, shortened: as §2
[6] = target: Cyclin-dependent kinase 7 (Homo sapiens) (UniProt P50613); assay: Inhibition of CDK7 in human Mino cells assessed as decrease in phosphorylation of Rb at Ser 780 residue at 12.5 nM by immunoblotting analysis; assay type: cell-based; settings: TDE = time-dependent effect
Cyclin-dependent kinase 7 (Homo sapiens), sequence (P50613 whole entry, the tested form may be a part): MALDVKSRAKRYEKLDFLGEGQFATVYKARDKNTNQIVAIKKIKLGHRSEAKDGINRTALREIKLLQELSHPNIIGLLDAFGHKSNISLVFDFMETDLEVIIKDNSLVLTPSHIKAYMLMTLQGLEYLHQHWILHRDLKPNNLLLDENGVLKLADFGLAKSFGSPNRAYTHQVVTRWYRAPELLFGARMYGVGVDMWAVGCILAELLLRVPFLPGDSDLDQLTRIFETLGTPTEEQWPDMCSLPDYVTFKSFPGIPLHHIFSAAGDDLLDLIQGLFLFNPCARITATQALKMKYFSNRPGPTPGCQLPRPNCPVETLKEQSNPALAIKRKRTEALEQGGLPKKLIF
Procedure, shortened: (§3)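 MINO lymphoma cells were treated at 12.5 nM, with time points over 24 h. Lysates were separated by SDS-PAGE and blotted to nitrocellulose. Phospho-RNA polymerase II CTD (Ser2, Ser5) and phospho-Rb (Ser608, Ser780) were probed with primary antibodies overnight and peroxidase-conjugated secondaries. Detection was by chemiluminescence on a CCD camera.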

Maver1 = assay: Induction of apoptosis in human Maver1 cells assessed as activation of caspase-7 at 1.5 to 12.5 nM after 24 hrs by immunoblot analysis; assay type: functional, cell-based; procedure, shortened: as §1
HT [7] = assay: Antiproliferative activity against human HT cells measured after 72 hrs by calcein AM dye-based fluorescence assay; assay type: functional; procedure, shortened: as §2
U2932 = assay: Antiproliferative activity against human U2932 cells assessed as growth inhibition measured after 72 hrs by calcein AM dye-based fluorescence assay; assay type: functional, cell-based; settings: U2932, 72 h; procedure, shortened: as §2
CCRF-CEM = assay: Antiproliferative activity against human CEM cells assessed as growth inhibition measured after 72 hrs by calcein AM dye-based fluorescence assay; assay type: functional, cell-based; procedure, shortened: as §2
[8] = target: Casein kinase I isoform delta (Homo sapiens, UniProt P48730); assay: Inhibition of CK1delta (unknown origin) assessed as residual activity at 1 uM relative to control
Casein kinase I isoform delta, sequence (P48730 whole entry, looked up, canonical isoform): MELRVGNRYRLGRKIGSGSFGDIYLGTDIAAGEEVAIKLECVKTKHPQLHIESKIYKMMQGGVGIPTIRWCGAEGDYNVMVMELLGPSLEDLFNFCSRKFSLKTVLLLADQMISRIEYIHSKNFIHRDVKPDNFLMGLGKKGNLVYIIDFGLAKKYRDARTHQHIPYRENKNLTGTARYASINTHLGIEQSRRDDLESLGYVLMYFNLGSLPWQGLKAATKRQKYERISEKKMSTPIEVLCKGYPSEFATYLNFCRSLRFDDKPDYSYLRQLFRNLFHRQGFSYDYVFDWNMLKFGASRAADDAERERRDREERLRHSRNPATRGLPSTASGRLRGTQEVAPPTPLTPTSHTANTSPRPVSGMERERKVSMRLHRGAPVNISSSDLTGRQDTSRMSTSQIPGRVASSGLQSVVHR
Procedure, shortened: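 Single-concentration screen at 1 µM across a panel of 50 protein kinases sampling the human kinome; read-out is residual kinase activity (%).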

Homo sapiens [9] = species: Homo sapiens; assay: Induction of apoptosis in human UPF1H cells assessed as reduction in MCL1 expression at 12.5 to 100 nM after 24 hrs by immunoblot analysis; assay type: functional, cell-based; procedure, shortened: as §1
Mus musculus [10] = assay: Ex vivo antitumor activity against human UPF1H cells xenografted NSG mouse decrease in phosphorylation of Rb at […] residue at 5 to 10 mg/kg, iv measured after 24 hrs by immunoblotting analysis; assay type: functional, organism-based
Procedure, shortened: (§4)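 Female NSG mice, 8-12 weeks old, implanted s.c. with lymphoma cells. Once tumors were palpable, mice received a single tail-vein i.v. dose (5 or 10 mg/kg) of compound dissolved in PBS. Mice were euthanized 24 h later. Tumors were excised, filtered through 45 µm nylon mesh and lysed, then proteins were analysed by immunoblotting.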

Mus musculus [11] = assay: Ex vivo antitumor activity against Maver1 xenografted NSG mouse assessed as induction of PARP1 cleavage at 10 mg/kg, iv measured after 24 hrs by immunoblotting analysis; assay type: functional, organism-based
Procedure, shortened: (§5)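 NSG mice bearing palpable s.c. tumors received a single i.v. dose (5 or 10 mg/kg) and were euthanized after 24 h. Excised tumors were filtered through 45 µm nylon mesh, lysed and run on SDS-PAGE, transferred to nitrocellulose, probed overnight with primary antibodies in PBS with 5% milk and 0.1% Tween 20, then peroxidase secondaries, with chemiluminescent detection.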

Mus musculus [12] = assay: Ex vivo antitumor activity against human Mino cells xenografted NSG mouse assessed as effect on BCL-2 expression at 5 to 10 mg/kg, iv measured after 24 hrs by immunoblotting analysis; assay type: functional, organism-based; procedure, shortened: as §5
Homo sapiens [13] = species: Homo sapiens; assay: Induction of apoptosis in human Mino cells assessed as effect on BCL-2 protein expression at 12.5 nM after 2 to 24 hrs by immunoblotting analysis; assay type: functional, cell-based; procedure, shortened: as §1
[14] = Antiproliferative activity against human Mino cells assessed as growth inhibition measured after 72 hrs by calcein AM dye-based fluorescence assay; assay type: functional, cell-based; procedure, shortened: as §2
[15] = target: Cyclin-dependent kinase 7 (Homo sapiens) (UniProt P50613); assay: Inhibition of CDK7 in human Mino cells assessed as decrease in phosphorylation of RNA polymerase 2 C-terminal domain at Ser 5 residue at 12.5 nM by immunoblotting analysis; assay type: cell-based; settings: TDE = time-dependent effect; procedure, shortened: as §3
Mus musculus [16] = assay: Ex vivo antitumor activity against patient derived VFN-M1 cells xenografted NSG mouse assessed as effect on BCL2 expression at 10 mg/kg, iv measured after 24 hrs by immunoblotting analysis; assay type: functional, organism-based; procedure, shortened: as §4
[17] = target: Cyclin-dependent kinase 1/cyclin B1 (Homo sapiens, UniProt P06493); assay: Inhibition of His-tagged CDK1/Cyclin-B1 (unknown origin) expressed in baculovirus infected Sf9 insect cells using histone H1 as substrate measured in presence of [gamma-33P]ATP
Cyclin-dependent kinase 1/cyclin B1, sequence (P06493 whole entry): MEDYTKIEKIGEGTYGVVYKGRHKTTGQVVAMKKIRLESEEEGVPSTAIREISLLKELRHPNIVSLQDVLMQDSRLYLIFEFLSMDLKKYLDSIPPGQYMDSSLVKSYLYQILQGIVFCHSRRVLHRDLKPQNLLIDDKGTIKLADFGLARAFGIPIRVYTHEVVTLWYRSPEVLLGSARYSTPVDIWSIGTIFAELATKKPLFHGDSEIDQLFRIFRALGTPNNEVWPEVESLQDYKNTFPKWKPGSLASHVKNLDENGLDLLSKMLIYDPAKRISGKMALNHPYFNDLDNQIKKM
Cyclin-dependent kinase 1/cyclin B1, sequence (P14635 whole entry, further chain): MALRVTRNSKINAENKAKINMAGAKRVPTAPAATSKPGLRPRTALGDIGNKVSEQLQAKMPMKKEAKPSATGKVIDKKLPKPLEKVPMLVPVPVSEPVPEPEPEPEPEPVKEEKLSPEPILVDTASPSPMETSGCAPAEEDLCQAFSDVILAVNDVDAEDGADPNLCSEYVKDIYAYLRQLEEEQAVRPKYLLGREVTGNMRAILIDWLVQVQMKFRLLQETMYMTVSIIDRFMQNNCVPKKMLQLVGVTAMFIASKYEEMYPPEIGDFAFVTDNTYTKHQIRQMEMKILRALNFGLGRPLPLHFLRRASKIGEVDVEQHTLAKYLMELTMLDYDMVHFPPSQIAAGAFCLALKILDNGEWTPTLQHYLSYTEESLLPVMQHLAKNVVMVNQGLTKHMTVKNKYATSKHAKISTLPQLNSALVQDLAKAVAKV
Procedure, shortened: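 CDK/cyclin complexes tested in triplicate at minimum; IC50 values reported from those replicate determinations.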

[18] = target: Cyclin-dependent kinase 7 (Homo sapiens) (UniProt P50613); assay: Inhibition of CDK7 in human Mino cells assessed as decrease in phosphorylation of RNA polymerase 2 C-terminal domain at Ser 2 residue at 12.5 nM by immunoblotting analysis; assay type: cell-based; settings: TDE = time-dependent effect; procedure, shortened: as §3
[19] = target: Serine/threonine-protein kinase Chk2 (Homo sapiens, UniProt O96017); assay: Inhibition of CHK2 (unknown origin)
Serine/threonine-protein kinase Chk2, sequence (O96017 whole entry): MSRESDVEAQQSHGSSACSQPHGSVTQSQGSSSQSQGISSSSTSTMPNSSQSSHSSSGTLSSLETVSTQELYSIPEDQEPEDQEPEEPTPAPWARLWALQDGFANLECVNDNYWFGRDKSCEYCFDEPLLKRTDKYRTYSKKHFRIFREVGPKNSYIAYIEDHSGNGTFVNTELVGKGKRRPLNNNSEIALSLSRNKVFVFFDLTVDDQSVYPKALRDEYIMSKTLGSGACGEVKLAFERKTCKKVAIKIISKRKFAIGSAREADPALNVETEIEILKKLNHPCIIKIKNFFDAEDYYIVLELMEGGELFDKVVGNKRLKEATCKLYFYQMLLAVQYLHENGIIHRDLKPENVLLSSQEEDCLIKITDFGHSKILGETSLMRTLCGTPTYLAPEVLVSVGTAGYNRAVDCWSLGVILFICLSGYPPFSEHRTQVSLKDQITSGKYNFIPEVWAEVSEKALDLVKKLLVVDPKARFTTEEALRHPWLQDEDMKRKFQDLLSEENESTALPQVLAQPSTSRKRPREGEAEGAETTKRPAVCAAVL

Mus musculus [20] = assay: Ex vivo antitumor activity against patient derived VFN-M1 cells xenografted NSG mouse assessed as down regulation of XIAP expression at 10 mg/kg, iv measured after 24 hrs by immunoblotting analysis; assay type: functional, organism-based; procedure, shortened: as §4
[21] = Antiproliferative activity against human Mino cells measured after 72 hrs by calcein AM dye-based fluorescence assay; assay type: functional; procedure, shortened: as §2
Homo sapiens [22] = assay: Antitumor activity against human Mino cells xenografted in NSG mouse assessed as inhibition of tumor growth at 10 mg/kg, iv administered daily measured every day during compound dosing by caliper method; assay type: functional, organism-based
Procedure, shortened: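 Female NSG mice, 8-12 weeks old, given cells s.c.; once all had palpable tumors, daily i.v. tail-vein dosing at 10 mg/kg in PBS. Two perpendicular tumor diameters measured daily by caliper. Study ended when any mouse's tumor reached ≥2 cm. Groups: MINO n=10, MAVER-1 n=12, Hbl-2 n=8, VFN-M1 PDX n=10.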

HT [23] = assay: Antiproliferative activity against human HT cells assessed as growth inhibition measured after 72 hrs by calcein AM dye-based fluorescence assay; assay type: functional, cell-based; procedure, shortened: as §2

## CC(C)c1n[nH]c2c(NCc3ccc(-c4ccccn4)cc3)nc(SCCN)nc12
Homo sapiens [1]
  Activity: inactive
Homo sapiens [2]
  Activity: Active
THP-1
  GI50: 19 nM
  IC50: 19 nM
Homo sapiens [3]
  Activity: Active
[4]
  GI50: 10 nM
  IC50: 10 nM
[5]
  GI50: 28 nM
[6]
  inhibition: Tde
Maver1
  Activity: Active
HT [7]
  GI50: 22 nM
U2932
  GI50: 30 nM
  IC50: 30 nM
CCRF-CEM
  GI50: 33 nM
  IC50: 33 nM
[8]
  Activity: 11%
Homo sapiens [9]
  Activity: Active
Mus musculus [10]
  Activity: Active
Mus musculus [11]
  Activity: Active
Mus musculus [12]
  Activity: inactive
Homo sapiens [13]
  Activity: inactive
[14]
  GI50: 16 nM
  IC50: 16 nM
[15]
  inhibition: Tde
Mus musculus [16]
  Activity: inactive
[17]
  IC50: 90 nM
[18]
  inhibition: Tde
[19]
  IC50: 525 nM
Mus musculus [20]
  Activity: Active
[21]
  GI50: 41 nM
Homo sapiens [22]
  TGI: Active
HT [23]
  GI50: 19 nM
  IC50: 19 nM
